Experimental data reported in ChEMBL document CHEMBL5357066, “Development of Novel Membrane Disrupting Lipoguanidine Compounds Sensitizing Gram-Negative Bacteria to Antibiotics” (ACS Med Chem Lett, 2024).
Converted amounts (≈) assume the structure as drawn.

Legend:
Acinetobacter baumannii [1] = experiment: Antibacterial activity against Acinetobacter baumannii AYE assessed as bacterial growth inhibition incubated for overnight by microbroth dilution method; format: functional
Procedure, shortened: (§1)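 Broth microdilution in Tryptic Soy Broth. DMSO stocks were diluted in TSB as 2-fold series. Overnight TSB cultures were back-diluted to OD 0.01 and mixed 1:1 with compound. Incubation was overnight at 37 °C. MIC was the lowest concentration without visible growth (<0.1 OD600). DMSO vehicle was checked at equivalent concentrations.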

Acinetobacter baumannii [2] = experiment: Synergistic antibacterial activity against Acinetobacter baumannii ATCC 17978 assessed as bacterial growth inhibition incubated for overnight in presence of PBMN by microbroth dilution method relative to control; format: functional
Procedure, shortened: (§2)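 Adapted broth microdilution in TSB. The test compound was in a 2-fold dilution series, with PMBN added at a fixed 30 µg/mL. Bacteria at OD 0.02 were added, and plates were incubated overnight at 37 °C. Growth/no growth was read as for the MIC (<0.1 OD600).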

Escherichia coli [3] = experiment: Synergistic antibacterial activity against Escherichia coli NCTC 12923 assessed as fold change in rifampicin MIC at <=0.25 times MIC incubated for overnight by microbroth dilution checkerboard assay relative to rifampicin alone; format: functional
Procedure, shortened: (§3)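 Checkerboard microdilution under MIC conditions (TSB, overnight, 37 °C). Two-fold series of each agent were combined on one plate before bacteria were added, and single-agent MICs were measured on the same plate. FIC = sum of combination MIC/alone MIC for each agent, taken from the most synergistic well. Three independent repeats, mean ± SD. ≤0.5 was taken as strong synergy and 0.5–<1 as weak.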

Klebsiella pneumoniae [4] = experiment: Antibacterial activity against ESBL Klebsiella pneumoniae NCTC 13368 assessed as bacterial growth inhibition incubated for overnight by microbroth dilution method
Escherichia coli [5] = experiment: Synergistic antibacterial activity against Escherichia coli NCTC 12923 assessed as rifampicin MIC at <=0.25 times MIC incubated for overnight by microbroth dilution checkerboard assay; format: functional; procedure, shortened: as §3
Acinetobacter baumannii [6] = experiment: Synergistic antibacterial activity against Acinetobacter baumannii ATCC 17978 assessed as fold change in rifampicin MIC at <=0.25 times MIC incubated for overnight by microbroth dilution checkerboard assay relative to rifampicin alone; format: functional; procedure, shortened: as §3
Klebsiella pneumoniae [7] = experiment: Antibacterial activity against Klebsiella pneumoniae M6 assessed as bacterial growth inhibition incubated for overnight by microbroth dilution method
Escherichia coli [8] = experiment: Antibacterial activity against Escherichia coli NCTC 12923 assessed as bacterial growth inhibition incubated for overnight by microbroth dilution method; format: functional; procedure, shortened: as §1
Acinetobacter baumannii [9] = experiment: Synergistic antibacterial activity against Acinetobacter baumannii ATCC 17978 assessed as rifampicin MIC at <=0.25 times MIC incubated for overnight by microbroth dilution checkerboard assay; format: functional; procedure, shortened: as §3
Klebsiella pneumoniae [10] = experiment: Synergistic antibacterial activity against Klebsiella pneumoniae NCTC 13368 assessed as bacterial growth inhibition incubated for overnight in presence of PBMN by microbroth dilution method relative to control; format: functional; procedure, shortened: as §2
Acinetobacter baumannii [11] = experiment: Synergistic antibacterial activity against Acinetobacter baumannii AYE assessed as rifampicin MIC at <=0.25 times MIC incubated for overnight by microbroth dilution checkerboard assay; format: functional; procedure, shortened: as §3
Staphylococcus aureus [12] = experiment: Antibacterial activity against methicillin resistant Staphylococcus aureus USA 300 assessed as bacterial growth inhibition incubated for overnight by microbroth dilution method; format: functional
Procedure, shortened: (§4)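 Microbroth dilution in Tryptic Soy Broth. DMSO stocks were diluted in TSB as 2-fold series. Overnight TSB cultures were back-diluted to OD 0.01 and mixed 1:1 with compound. Incubation was overnight at 37 °C. MIC is the lowest concentration with no visible growth (<0.1 OD600). DMSO at equivalent concentrations was checked.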

Pseudomonas aeruginosa [13] = experiment: Synergistic antibacterial activity against Pseudomonas aeruginosa NCTC 13437 assessed as bacterial growth inhibition incubated for overnight in presence of PBMN by microbroth dilution method relative to control; format: functional; procedure, shortened: as §2
Pseudomonas aeruginosa [14] = experiment: Synergistic antibacterial activity against Pseudomonas aeruginosa PAO1 assessed as rifampicin MIC at <=0.25 times MIC incubated for overnight by microbroth dilution checkerboard assay; format: functional
Procedure, shortened: (§5)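 Checkerboard microdilution in Tryptic Soy Broth, run like the MIC assay. Overnight TSB cultures were back-diluted to OD 0.01 and added 1:1 to the combined two-fold series of both agents, then incubated overnight at 37 °C. Growth/no-growth was called at <0.1 OD600. MICs alone were read on the same plates. FIC index came from the most synergistic well; three independent repeats, mean ± SD.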

Staphylococcus aureus [15] = experiment: Antibacterial activity against methicillin sensitive Staphylococcus aureus ATCC 9144 assessed as bacterial growth inhibition incubated for overnight by microbroth dilution method; format: functional; procedure, shortened: as §4
Enterococcus faecium = experiment: Antibacterial activity against vancomycin resistant Enterococcus faecium NCTC 12204 assessed as bacterial growth inhibition incubated for overnight by microbroth dilution method; format: functional; procedure, shortened: as §4
Pseudomonas aeruginosa [16] = experiment: Synergistic antibacterial activity against Pseudomonas aeruginosa NCTC 13437 assessed as rifampicin MIC at <=0.25 times MIC incubated for overnight by microbroth dilution checkerboard assay; format: functional; procedure, shortened: as §5
Klebsiella pneumoniae [17] = experiment: Synergistic antibacterial activity against […] Klebsiella pneumoniae M6 assessed as rifampicin MIC at <=0.25 times MIC incubated for overnight by microbroth dilution checkerboard assay; format: functional
Procedure, shortened: (§6)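 Checkerboard run under the MIC conditions (TSB, overnight, 37 °C). Antibiotic and lipoguanidine 2-fold series were combined on one plate before bacteria were added. Growth/no-growth was scored as for the MIC (<0.1 OD600). Single-agent MICs were measured on the same plates. Three independent repeats were done.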

Pseudomonas aeruginosa [18] = experiment: Synergistic antibacterial activity against Pseudomonas aeruginosa PAO1 assessed as bacterial growth inhibition incubated for overnight in presence of […] by microbroth dilution method relative to control; format: functional
Procedure, shortened: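 Fixed-concentration combination MIC in TSB. The first agent was set in a two-fold dilution series (100 µL/well), then 50 µL/well of the second agent at a fixed concentration was added; PMBN was fixed at 30 µg/mL. Bacteria at OD 0.02 (50 µL) went into 150 µL of compounds, overnight at 37 °C. MIC was the lowest concentration without visible growth (<0.1 OD600).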

Enterococcus faecalis [19] = experiment: Antibacterial activity against vancomycin sensitive Enterococcus faecalis NCTC 775 assessed as bacterial growth inhibition incubated for overnight by microbroth dilution method
Staphylococcus aureus [20] = experiment: Antibacterial activity against methicillin sensitive Staphylococcus aureus 1199B assessed as bacterial growth inhibition incubated for overnight by microbroth dilution method; format: functional; procedure, shortened: as §4
Acinetobacter baumannii [21] = experiment: Synergistic antibacterial activity against Acinetobacter baumannii AYE assessed as fold change in rifampicin MIC at <=0.25 times MIC incubated for overnight by microbroth dilution checkerboard assay relative to rifampicin alone; format: functional; procedure, shortened: as §3
Acinetobacter baumannii [22] = experiment: Synergistic antibacterial activity against Acinetobacter baumannii AYE assessed as bacterial growth inhibition incubated for overnight in presence of PBMN by microbroth dilution method relative to control; format: functional; procedure, shortened: as §2
Klebsiella pneumoniae [23] = experiment: Synergistic antibacterial activity against Klebsiella pneumoniae NCTC 13368 assessed as rifampicin MIC at <=0.25 times MIC incubated for overnight by microbroth dilution checkerboard assay; format: functional; procedure, shortened: as §3
Staphylococcus aureus [24] = experiment: Antibacterial activity against methicillin resistant Staphylococcus aureus NCTC 13616 assessed as bacterial growth inhibition incubated for overnight by microbroth dilution method; format: functional; procedure, shortened: as §4
Enterococcus faecalis [25] = experiment: Antibacterial activity against vancomycin resistant Enterococcus faecalis NCTC 12201 assessed as bacterial growth inhibition incubated for overnight by microbroth dilution method; format: functional; procedure, shortened: as §4
Klebsiella pneumoniae [26] = experiment: Synergistic antibacterial activity against Klebsiella pneumoniae NCTC 13368 assessed as fold change in rifampicin MIC at <=0.25 times MIC incubated for overnight by microbroth dilution checkerboard assay relative to rifampicin alone; format: functional; procedure, shortened: as §6
Pseudomonas aeruginosa [27] = experiment: Synergistic antibacterial activity against Pseudomonas aeruginosa NCTC 13437 assessed as fold change in rifampicin MIC at <=0.25 times MIC incubated for overnight by microbroth dilution checkerboard assay relative to rifampicin alone; format: functional; procedure, shortened: as §5
Pseudomonas aeruginosa [28] = experiment: Antibacterial activity against Pseudomonas aeruginosa PAO1 assessed as bacterial growth inhibition incubated for overnight by microbroth dilution method; format: functional; procedure, shortened: as §1
Escherichia coli [29] = experiment: Synergistic antibacterial activity against Escherichia coli NCTC 12923 assessed as bacterial growth inhibition incubated for overnight in presence of PBMN by microbroth dilution method relative to control; format: functional; procedure, shortened: as §2
Pseudomonas aeruginosa [30] = experiment: Synergistic antibacterial activity against Pseudomonas aeruginosa PAO1 assessed as fold change in rifampicin MIC at <=0.25 times MIC incubated for overnight by microbroth dilution checkerboard assay relative to rifampicin alone; format: functional; procedure, shortened: as §5
Pseudomonas aeruginosa [31] = experiment: Antibacterial activity against Pseudomonas aeruginosa NCTC 13437 assessed as bacterial growth inhibition incubated for overnight by microbroth dilution method; format: functional; procedure, shortened: as §1
Klebsiella pneumoniae [32] = experiment: Synergistic antibacterial activity against Klebsiella pneumoniae M6 assessed as bacterial growth inhibition incubated for overnight in presence of PBMN by microbroth dilution method relative to control; format: functional; procedure, shortened: as §2
Acinetobacter baumannii [33] = experiment: Antibacterial activity against Acinetobacter baumannii ATCC 17978 assessed as bacterial growth inhibition incubated for overnight by microbroth dilution method; format: functional; procedure, shortened: as §1

## CCCCC/C=C\C/C=C\CCCCCCCCNC(=N)NCCCCCCCCN
Acinetobacter baumannii [1]
  MIC: 16 µg/mL (≈ 36.8 µM)
Acinetobacter baumannii [2]
  inhibition (INH): <20%
Escherichia coli [3]
  fold change (FC): 0
Klebsiella pneumoniae [4]
  MIC: 32 µg/mL (≈ 73.6 µM)
Escherichia coli [5]
  MIC: 8 µg/mL
Acinetobacter baumannii [6]
  fold change (FC): 0
Klebsiella pneumoniae [7]
  MIC: 16 µg/mL (≈ 36.8 µM)
Escherichia coli [8]
  MIC: 8 µg/mL (≈ 18.4 µM)
Acinetobacter baumannii [9]
  MIC: ≤ 0.125 µg/mL
Klebsiella pneumoniae [10]
  inhibition (INH): <20%
Acinetobacter baumannii [11]
  MIC: 2 µg/mL
Staphylococcus aureus [12]
  MIC: 2 µg/mL (≈ 4.6 µM)
Pseudomonas aeruginosa [13]
  inhibition (INH): <20%
Pseudomonas aeruginosa [14]
  MIC: 16 µg/mL
Staphylococcus aureus [15]
  MIC: 2 µg/mL (≈ 4.6 µM)
Enterococcus faecium
  MIC: 4 µg/mL (≈ 9.2 µM)
Pseudomonas aeruginosa [16]
  MIC: 16 µg/mL
Klebsiella pneumoniae [17]
  MIC: 4 µg/mL
Pseudomonas aeruginosa [18]
  inhibition (INH): <20%
Enterococcus faecalis [19]
  MIC: 8 µg/mL (≈ 18.4 µM)
Staphylococcus aureus [20]
  MIC: 4 µg/mL (≈ 9.2 µM)
Acinetobacter baumannii [21]
  fold change (FC): >=4
Acinetobacter baumannii [22]
  inhibition (INH): <20%
Klebsiella pneumoniae [23]
  MIC: 8 µg/mL
Staphylococcus aureus [24]
  MIC: 4 µg/mL (≈ 9.2 µM)
Enterococcus faecalis [25]
  MIC: 4 µg/mL (≈ 9.2 µM)
Klebsiella pneumoniae [26]
  fold change (FC): >=4
Pseudomonas aeruginosa [27]
  fold change (FC): 0
Pseudomonas aeruginosa [28]
  MIC: > 128 µg/mL
Escherichia coli [29]
  inhibition (INH): <20%
Pseudomonas aeruginosa [30]
  fold change (FC): 0
Pseudomonas aeruginosa [31]
  MIC: > 128 µg/mL
Klebsiella pneumoniae [32]
  inhibition (INH): <20%
Acinetobacter baumannii [33]
  MIC: 8 µg/mL (≈ 18.4 µM)
